Measurements taken from ChEMBL document CHEMBL3616432, “(+)-Dehydroabietylamine derivatives target triple-negative breast cancer” (Eur J Med Chem, 2015).
Activity calls are given as the source filed them. No cut-off for these calls is given here.

Key:
[1] = Permeability of the compound at pH 7.4 by PAMPA assay; assay type: physicochemical; conditions: read-out: permeability
[2] = Apparent permeability from apical to basolateral side in human Caco2 cells; assay type: ADME, cell-based; conditions: Caco-2
[3] = Apparent permeability from basolateral to apical side in human Caco2 cells; assay type: ADME, cell-based; conditions: Caco-2
[4] = Efflux ratio of permeability from basolateral to apical side over apical to basolateral side in human Caco2 cells; assay type: ADME, cell-based; conditions: Caco-2
[5] = Permeability of the compound at pH 7.4 assessed as drug retention by PAMPA assay; assay type: physicochemical
[6] = Half life in human plasma; assay type: ADME, cell-free
In short: (§1)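 Compound stability incubated in human or mouse plasma; half-life determined, with known drugs as controls.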

[7] = Half life in mouse plasma; assay type: ADME, cell-free; in short: as §1
[8] = system: MDA-MB-231; test: Antiproliferative activity against human triple-negative MDA-MB-231 cells at 35 uM after 72 hrs by CellTiter-Glo assay; assay type: functional, cell-based
[9] = organism: Homo sapiens; test: Antiproliferative activity against human ER-positive MA11 cells at 48 uM after 72 hrs by CellTiter-Glo assay; assay type: functional
[10] = system: MCF7; test: Antiproliferative activity against human ER-positive MCF7 cells at 48 uM after 72 hrs by CellTiter-Glo assay; assay type: functional, cell-based
[11] = system: MDA-MB-231; test: Cell cycle arrest in human triple-negative MDA-MB-231 cells assessed as accumulation at G0/G1 phase at 30.0 uM after 12 hrs by propidium iodide staining-based flow cytometry (reference value: 48.36%); assay type: functional
[12] = system: MDA-MB-231; test: Cell cycle arrest in human triple-negative MDA-MB-231 cells assessed as accumulation at G2/M phase at 30.0 uM after 12 hrs by propidium iodide staining-based flow cytometry (reference value: 20.40%); assay type: functional
[13] = system: MDA-MB-231; test: Cell cycle arrest in human triple-negative MDA-MB-231 cells assessed as accumulation at S phase at 30.0 uM after 12 hrs by propidium iodide staining-based flow cytometry (reference value: 31.23%); assay type: functional
[14] = system: MDA-MB-231; test: Induction of DNA fragmentation in human triple-negative MDA-MB-231 cells at 30 uM by propidium iodide staining-based flow cytometry; assay type: functional, cell-based
[15] = system: MDA-MB-231; test: Induction of apoptosis in human triple-negative MDA-MB-231 cells assessed as necrotic cells after 12 hrs by Annexin V-FITC/propidium iodide staining-based flow cytometry (reference value: 0.1%); assay type: functional
[16] = system: MDA-MB-231; test: Induction of apoptosis in human triple-negative MDA-MB-231 cells assessed as late apoptotic cells after 12 hrs by Annexin V-FITC/propidium iodide staining-based flow cytometry (reference value: 3.7%); assay type: functional
[17] = system: MDA-MB-231; test: Induction of apoptosis in human triple-negative MDA-MB-231 cells assessed as viable cells after 12 hrs by Annexin V-FITC/propidium iodide staining-based flow cytometry (reference value: 93.1%); assay type: functional
[18] = system: MDA-MB-231; test: Induction of apoptosis in human triple-negative MDA-MB-231 cells assessed as early apoptotic cells after 12 hrs by Annexin V-FITC/propidium iodide staining-based flow cytometry (reference value: 3.1%); assay type: functional
[19] = system: MDA-MB-231; test: Induction of apoptosis in human triple-negative MDA-MB-231 cells assessed as increase in cleaved PARP level by western blot analysis; assay type: functional, cell-based; conditions: TDE = time-dependent effect
[20] = system: MDA-MB-231; test: Induction of apoptosis in human triple-negative MDA-MB-231 cells assessed as increase in DR5 level after 12 hrs by western blot analysis; assay type: functional, cell-based
[21] = system: MDA-MB-231; test: Induction of apoptosis in human triple-negative MDA-MB-231 cells assessed as increase in cleaved caspase-8 level after 6 to 12 hrs by western blot analysis; assay type: functional, cell-based
[22] = system: MDA-MB-231; test: Induction of apoptosis in human triple-negative MDA-MB-231 cells assessed as increase in cleaved caspase-9 level after 6 to 12 hrs by western blot analysis; assay type: functional, cell-based
[23] = system: MDA-MB-231; test: Induction of apoptosis in human triple-negative MDA-MB-231 cells assessed as increase in cleaved caspase-3 level after 6 to 12 hrs by western blot analysis; assay type: functional, cell-based
[24] = system: MDA-MB-231; test: Induction of apoptosis in human triple-negative MDA-MB-231 cells assessed as decrease in caspase-7 level after 6 to 12 hrs by western blot analysis; assay type: functional, cell-based
[25] = system: MDA-MB-231; test: Cell cycle arrest in human triple-negative MDA-MB-231 cells assessed as accumulation at G0/G1 phase at 2.5 uM after 12 hrs by propidium iodide staining-based flow cytometry (reference value: 48.36%); assay type: functional
[26] = system: MDA-MB-231; test: Cell cycle arrest in human triple-negative MDA-MB-231 cells assessed as accumulation at G2/M phase at 2.5 uM after 12 hrs by propidium iodide staining-based flow cytometry (reference value: 20.40%); assay type: functional
[27] = system: MDA-MB-231; test: Cell cycle arrest in human triple-negative MDA-MB-231 cells assessed as accumulation at S phase at 2.5 uM after 12 hrs by propidium iodide staining-based flow cytometry (reference value: 31.23%); assay type: functional
[28] = system: MDA-MB-231; test: Induction of apoptosis in human triple-negative MDA-MB-231 cells at 2.5 uM after 6 to 48 hrs by microscopic analysis; assay type: functional, cell-based
[29] = system: MDA-MB-231; test: Antiproliferative activity against human triple-negative MDA-MB-231 cells after 72 hrs by CellTiter-Glo assay; assay type: functional, cell-based
[30] = system: MDA-MB-231; test: Antiproliferative activity against human triple-negative MDA-MB-231 cells at 9 uM after 72 hrs by CellTiter-Glo assay; assay type: functional, cell-based
[31] = system: MCF7; test: Antiproliferative activity against human ER-positive MCF7 cells after 72 hrs by CellTiter-Glo assay; assay type: functional, cell-based
[32] = Half life in human microsomes; assay type: ADME, Microsome
[33] = Half life in mouse microsomes; assay type: ADME, Microsome
[34] = Intrinsic clearance in human microsomes; assay type: ADME, Microsome
[35] = Intrinsic clearance in mouse microsomes; assay type: ADME, Microsome
[36] = Plasma protein binding in human; assay type: ADME, cell-free; conditions: read-out: PPB (converted)
[37] = Plasma protein binding in mouse; assay type: ADME; conditions: read-out: PPB (converted)
[38] = system: MDA-MB-231; test: Cell cycle arrest in human triple-negative MDA-MB-231 cells assessed as accumulation at G0/G1 phase at 8.5 uM after 12 hrs by propidium iodide staining-based flow cytometry (reference value: 48.36%); assay type: functional
[39] = system: MDA-MB-231; test: Cell cycle arrest in human triple-negative MDA-MB-231 cells assessed as accumulation at G2/M phase at 8.5 uM after 12 hrs by propidium iodide staining-based flow cytometry (reference value: 20.40%); assay type: functional
[40] = system: MDA-MB-231; test: Cell cycle arrest in human triple-negative MDA-MB-231 cells assessed as accumulation at S phase at 8.5 uM after 12 hrs by propidium iodide staining-based flow cytometry (reference value: 31.23%); assay type: functional
[41] = system: MDA-MB-231; test: Induction of DNA fragmentation in human triple-negative MDA-MB-231 cells at 8.5 uM by propidium iodide staining-based flow cytometry; assay type: functional, cell-based; conditions: TDE = time-dependent effect
[42] = system: MDA-MB-231; test: Induction of apoptosis in human triple-negative MDA-MB-231 cells assessed as cell shrinkage at 16 uM after 6 to 48 hrs by microscopic analysis; assay type: functional, cell-based
[43] = system: MDA-MB-231; test: Induction of apoptosis in human triple-negative MDA-MB-231 cells assessed as cell detachment at 16 uM after 6 to 48 hrs by microscopic analysis; assay type: functional, cell-based
[44] = system: MDA-MB-231; test: Induction of apoptosis in human triple-negative MDA-MB-231 cells assessed as cell death at 16 uM after 6 to 48 hrs by microscopic analysis; assay type: functional, cell-based
[45] = system: MDA-MB-231; test: Antiproliferative activity against human triple-negative MDA-MB-231 cells at <= 50 uM after 72 hrs by CellTiter-Glo assay; assay type: functional, cell-based
[46] = system: HEK293; test: Cytotoxicity against HEK293 cells at <= 50 uM after 72 hrs by CellTiter-Glo assay; assay type: cell-based; conditions: human, hek293, 72 h
[47] = system: HepG2; test: Cytotoxicity against human HepG2 cells at <= 50 uM after 72 hrs by CellTiter-Glo assay; assay type: cell-based; conditions: hepg2, 72 h
[48] = system: MDA-MB-231; test: Antiproliferative activity against human triple-negative MDA-MB-231 cells at 29 uM after 72 hrs by CellTiter-Glo assay; assay type: functional, cell-based
[49] = system: MDA-MB-231; test: Cell cycle arrest in human triple-negative MDA-MB-231 cells assessed as accumulation at G0/G1 phase at 28.5 uM after 12 hrs by propidium iodide staining-based flow cytometry (reference value: 48.36%); assay type: functional
[50] = system: MDA-MB-231; test: Cell cycle arrest in human triple-negative MDA-MB-231 cells assessed as accumulation at G2/M phase at 28.5 uM after 12 hrs by propidium iodide staining-based flow cytometry (reference value: 20.40%); assay type: functional
[51] = system: MDA-MB-231; test: Cell cycle arrest in human triple-negative MDA-MB-231 cells assessed as accumulation at S phase at 28.5 uM after 12 hrs by propidium iodide staining-based flow cytometry (reference value: 31.23%); assay type: functional
[52] = system: MDA-MB-231; test: Antiproliferative activity against human triple-negative MDA-MB-231 cells at 22 uM after 72 hrs by CellTiter-Glo assay; assay type: functional, cell-based

NC(=O)N1c2ccccc2C=Cc2ccccc21 [CARBAMAZEPINE]
Papp [1]: 128 ×10⁻⁶ cm/s
Papp A→B [2]: 66.7 ×10⁻⁶ cm/s
Papp B→A [3]: 42.8 ×10⁻⁶ cm/s
efflux ratio [4]: 0.6
permeability [5]: 40.9%

CC1CC(OC(=O)C(O)c2ccccc2)CC(C)(C)N1C (centres undefined) [EUCATROPINE]
half-life [6]: 0.42 h
half-life [7]: 1.8 h

CC(C)c1ccc2c(c1)CC[C@H]1[C@](C)(CNS(=O)(=O)c3ccc(C=O)cc3)CCC[C@]21C
Activity [8]: Active
Activity [9]: Active
Activity [10]: inactive
Activity [11]: 63.41%
Activity [12]: 16.89%
Activity [13]: 19.7%
Activity [14]: Active
Activity [15]: 0.2%
Activity [16]: 6%
Activity [17]: 90.4%
Activity [18]: 3.4%
Activity [19]: tde
Activity [20]: Active
Activity [21]: Active
Activity [22]: Active
Activity [23]: Active
Activity [24]: Active

CN[C@@H]1C[C@H]2O[C@@](C)([C@@H]1OC)n1c3ccccc3c3c4c(c5c6ccccc6n2c5c31)C(=O)NC4 [STAUROSPORINE]
Activity [25]: 43.5%
Activity [26]: 23.28%
Activity [27]: 33.22%
Activity [15]: 0.5%
Activity [17]: 55.7%
Activity [18]: 25%
Activity [28]: inactive

CC(C)c1ccc2c(c1)CC[C@H]1[C@](C)(CNS(=O)(=O)c3c(F)c(F)c(F)c(F)c3F)CCC[C@]21C
EC50 ([29]; MDA-MB-231, 72 h): 9 µM
Activity [30]: Active
Activity [31]: inactive
half-life [32]: 0.93 h
half-life [33]: 0.51 h
CLint scaled [34]: 22.3 mL/min/kg
CLint scaled [35]: 112 mL/min/kg
fraction unbound [36]: 0.052
fraction unbound [37]: 0.007
half-life [6]: 6.76 h
half-life [7]: 37.7 h
Papp [1]: 62.5 ×10⁻⁶ cm/s
Papp A→B [2]: 1.96 ×10⁻⁶ cm/s
Papp B→A [3]: 1.57 ×10⁻⁶ cm/s
efflux ratio [4]: 0.8
Activity [38]: 61.26%
Activity [39]: 18.37%
Activity [40]: 20.37%
Activity [41]: tde
Activity [15]: 0.5%
Activity [16]: 16.7%
Activity [17]: 61.5%
Activity [18]: 21.3%
Activity [19]: tde
Activity [20]: Active
Activity [21]: Active
Activity [22]: Active
Activity [23]: Active
Activity [24]: Active
Activity [42]: Active
Activity [43]: Active
Activity [44]: Active
permeability [5]: 60.4%

CC(C)c1cc2c(cc1O)[C@@]1(C)CCCC(C)(C)[C@@H]1CC2 [FERRUGINOL]
Activity [45]: Active
Activity [46]: Non-toxic
Activity [47]: Non-toxic
Activity [48]: Active
Activity [49]: 50.76%
Activity [50]: 19.54%
Activity [51]: 29.7%
Activity [15]: 0.2%
Activity [16]: 9.6%
Activity [17]: 85.8%
Activity [18]: 4.4%
Activity [19]: tde
Activity [20]: Active
Activity [22]: inactive
Activity [24]: Active

CC(C)C1=CC2=CC[C@@H]3[C@](C)(CCC[C@@]3(C)C(=O)O)[C@H]2CC1
Activity [29]: inactive

CC(C)c1cc2c(c(O)c1O)[C@@]13CCCC(C)(C)[C@@H]1C[C@@H]2OC3=O [CARNOSOL]
Activity [45]: Active
Activity [46]: Non-toxic
Activity [47]: Non-toxic
Activity [52]: Active
